Source: ChEMBL document CHEMBL1275272, “Synthesis, characterization and antimicrobial activity of some disubstituted 1,3,4-oxadiazoles carrying 2-(aryloxymethyl)phenyl moiety” (2010)
Converted amounts (≈) assume the structure as drawn.

Key:
Format in all cases: functional
Pseudomonas aeruginosa = assay: Antibacterial activity against Pseudomonas aeruginosa after 16 to 18 hrs by serial dilution method; settings: for MIC: Pseudomonas aeruginosa
How it was run: (§1)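 The test compound was dissolved in DMF and serially diluted. A standard drop of the prepared microbial culture was added to each dilution, and tubes were incubated at 37 °C for 16–18 h. MIC was taken as the highest dilution that stayed clear with no visible turbidity.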

Aspergillus flavus = assay: Antifungal activity against Aspergillus flavus after 16 to 18 hrs by serial dilution method; settings: for MIC: Aspergillus flavus; how it was run: as §1
Escherichia coli = assay: Antibacterial activity against Escherichia coli after 16 to 18 hrs by serial dilution method; settings: for MIC: Escherichia coli; how it was run: as §1
Aspergillus fumigatus = assay: Antifungal activity against Aspergillus fumigatus after 16 to 18 hrs by serial dilution method; settings: for MIC: Aspergillus fumigatus
Staphylococcus aureus = assay: Antibacterial activity against Staphylococcus aureus after 16 to 18 hrs by serial dilution method; settings: for MIC: Staphylococcus aureus; how it was run: as §1
[1] = tested on: Trichophyton mentagrophytes; assay: Antifungal activity against Trichophyton mentagrophytes after 16 to 18 hrs by serial dilution method; settings: for MIC: Trichophyton mentagrophytes
Talaromyces marneffei = assay: Antifungal activity against Penicillium marneffei after 16 to 18 hrs by serial dilution method; settings: for MIC: Talaromyces marneffei; how it was run: as §1
Klebsiella pneumoniae = assay: Antibacterial activity against Klebsiella pneumoniae after 16 to 18 hrs by serial dilution method; settings: for MIC: Klebsiella pneumoniae

MIC (Pseudomonas aeruginosa) | MIC (Aspergillus flavus) | MIC (Escherichia coli) | MIC (Aspergillus fumigatus) | MIC (Staphylococcus aureus) | MIC [1] | MIC (Talaromyces marneffei) | MIC (Klebsiella pneumoniae) | SMILES | inhibition zone (IZ) (Pseudomonas aeruginosa) | inhibition zone (IZ) (Aspergillus flavus) | inhibition zone (IZ) (Escherichia coli) | inhibition zone (IZ) (Aspergillus fumigatus) | inhibition zone (IZ) (Staphylococcus aureus) | inhibition zone (IZ) [1] | inhibition zone (IZ) (Talaromyces marneffei) | inhibition zone (IZ) (Klebsiella pneumoniae)
6.25 µg/mL (≈ 14.5 µM) | 6.25 µg/mL (≈ 14.5 µM) | 6.25 µg/mL (≈ 14.5 µM) | 6.25 µg/mL (≈ 14.5 µM) | 6.25 µg/mL (≈ 14.5 µM) | 6.25 µg/mL (≈ 14.5 µM) | 6.25 µg/mL (≈ 14.5 µM) | 6.25 µg/mL (≈ 14.5 µM) | COc1cc(-c2nnc(-c3ccccc3COc3ccccc3C)o2)cc(OC)c1OC | 16 mm | 16 mm | 16 mm | 16 mm | 16 mm | 16 mm | 16 mm | 16 mm
6.25 µg/mL (≈ 14.5 µM) | 12.5 µg/mL (≈ 28.9 µM) | 6.25 µg/mL (≈ 14.5 µM) | 6.25 µg/mL (≈ 14.5 µM) | 6.25 µg/mL (≈ 14.5 µM) | 12.5 µg/mL (≈ 28.9 µM) | 6.25 µg/mL (≈ 14.5 µM) | 6.25 µg/mL (≈ 14.5 µM) | COc1cc(-c2nnc(-c3ccccc3COc3cccc(C)c3)o2)cc(OC)c1OC | 16 mm | 11 mm | 16 mm | 16 mm | 16 mm | 11 mm | 16 mm | 16 mm
6.25 µg/mL (≈ 14.5 µM) | 12.5 µg/mL (≈ 28.9 µM) | 6.25 µg/mL (≈ 14.5 µM) | 6.25 µg/mL (≈ 14.5 µM) | 6.25 µg/mL (≈ 14.5 µM) | 12.5 µg/mL (≈ 28.9 µM) | 6.25 µg/mL (≈ 14.5 µM) | 6.25 µg/mL (≈ 14.5 µM) | COc1cc(-c2nnc(-c3ccccc3COc3ccc(C)cc3)o2)cc(OC)c1OC | 16 mm | 11 mm | 16 mm | 16 mm | 16 mm | 11 mm | 16 mm | 16 mm
6.25 µg/mL (≈ 13.8 µM) | 6.25 µg/mL (≈ 13.8 µM) | 6.25 µg/mL (≈ 13.8 µM) | 6.25 µg/mL (≈ 13.8 µM) | 6.25 µg/mL (≈ 13.8 µM) | 6.25 µg/mL (≈ 13.8 µM) | 6.25 µg/mL (≈ 13.8 µM) | 6.25 µg/mL (≈ 13.8 µM) | COc1cc(-c2nnc(-c3ccccc3COc3ccc(Cl)cc3)o2)cc(OC)c1OC | 16 mm | 16 mm | 16 mm | 16 mm | 16 mm | 16 mm | 16 mm | 16 mm
6.25 µg/mL (≈ 17.3 µM) | 6.25 µg/mL (≈ 17.3 µM) | 6.25 µg/mL (≈ 17.3 µM) | 6.25 µg/mL (≈ 17.3 µM) | 6.25 µg/mL (≈ 17.3 µM) | 6.25 µg/mL (≈ 17.3 µM) | 6.25 µg/mL (≈ 17.3 µM) | 6.25 µg/mL (≈ 17.3 µM) | Cc1ccccc1OCc1ccccc1-c1nnc(-c2ccccc2F)o1 | 16 mm | 16 mm | 16 mm | 16 mm | 16 mm | 16 mm | 16 mm | 16 mm
6.25 µg/mL (≈ 17.3 µM) | 12.5 µg/mL (≈ 34.7 µM) | 6.25 µg/mL (≈ 17.3 µM) | 12.5 µg/mL (≈ 34.7 µM) | 6.25 µg/mL (≈ 17.3 µM) | 6.25 µg/mL (≈ 17.3 µM) | 6.25 µg/mL (≈ 17.3 µM) | 6.25 µg/mL (≈ 17.3 µM) | Cc1cccc(OCc2ccccc2-c2nnc(-c3ccccc3F)o2)c1 | 16 mm | 11 mm | 16 mm | 11 mm | 16 mm | 16 mm | 16 mm | 16 mm
6.25 µg/mL (≈ 17.3 µM) | 6.25 µg/mL (≈ 17.3 µM) | 6.25 µg/mL (≈ 17.3 µM) | 6.25 µg/mL (≈ 17.3 µM) | 6.25 µg/mL (≈ 17.3 µM) | 6.25 µg/mL (≈ 17.3 µM) | 6.25 µg/mL (≈ 17.3 µM) | 6.25 µg/mL (≈ 17.3 µM) | Cc1ccc(OCc2ccccc2-c2nnc(-c3ccccc3F)o2)cc1 | 16 mm | 16 mm | 16 mm | 16 mm | 16 mm | 16 mm | 16 mm | 16 mm
6.25 µg/mL (≈ 16.4 µM) | 6.25 µg/mL (≈ 16.4 µM) | 6.25 µg/mL (≈ 16.4 µM) | 6.25 µg/mL (≈ 16.4 µM) | 6.25 µg/mL (≈ 16.4 µM) | 6.25 µg/mL (≈ 16.4 µM) | 6.25 µg/mL (≈ 16.4 µM) | 6.25 µg/mL (≈ 16.4 µM) | Fc1ccccc1-c1nnc(-c2ccccc2COc2ccc(Cl)cc2)o1 | 16 mm | 16 mm | 16 mm | 16 mm | 16 mm | 16 mm | 16 mm | 16 mm
25 µg/mL (≈ 73 µM) | 25 µg/mL (≈ 73 µM) | 25 µg/mL (≈ 73 µM) | 25 µg/mL (≈ 73 µM) | 25 µg/mL (≈ 73 µM) | 25 µg/mL (≈ 73 µM) | 25 µg/mL (≈ 73 µM) | 25 µg/mL (≈ 73 µM) | Cc1ccccc1OCc1ccccc1-c1nnc(-c2ccccc2)o1 | <10 mm | <10 mm | <10 mm | <10 mm | <10 mm | <10 mm | <10 mm | <10 mm
25 µg/mL (≈ 73 µM) | 25 µg/mL (≈ 73 µM) | 25 µg/mL (≈ 73 µM) | 25 µg/mL (≈ 73 µM) | 25 µg/mL (≈ 73 µM) | 25 µg/mL (≈ 73 µM) | 25 µg/mL (≈ 73 µM) | 25 µg/mL (≈ 73 µM) | Cc1cccc(OCc2ccccc2-c2nnc(-c3ccccc3)o2)c1 | <10 mm | <10 mm | <10 mm | <10 mm | <10 mm | <10 mm | <10 mm | <10 mm
25 µg/mL (≈ 73 µM) | 25 µg/mL (≈ 73 µM) | 25 µg/mL (≈ 73 µM) | 25 µg/mL (≈ 73 µM) | 25 µg/mL (≈ 73 µM) | 25 µg/mL (≈ 73 µM) | 25 µg/mL (≈ 73 µM) | 25 µg/mL (≈ 73 µM) | Cc1ccc(OCc2ccccc2-c2nnc(-c3ccccc3)o2)cc1 | <10 mm | <10 mm | <10 mm | <10 mm | <10 mm | <10 mm | <10 mm | <10 mm
25 µg/mL (≈ 68.9 µM) | 25 µg/mL (≈ 68.9 µM) | 25 µg/mL (≈ 68.9 µM) | 25 µg/mL (≈ 68.9 µM) | 25 µg/mL (≈ 68.9 µM) | 25 µg/mL (≈ 68.9 µM) | 25 µg/mL (≈ 68.9 µM) | 25 µg/mL (≈ 68.9 µM) | Clc1ccc(OCc2ccccc2-c2nnc(-c3ccccc3)o2)cc1 | <10 mm | <10 mm | <10 mm | <10 mm | <10 mm | <10 mm | <10 mm | <10 mm
12.5 µg/mL (≈ 33.7 µM) | 12.5 µg/mL (≈ 33.7 µM) | 12.5 µg/mL (≈ 33.7 µM) | 6.25 µg/mL (≈ 16.9 µM) | 12.5 µg/mL (≈ 33.7 µM) | 12.5 µg/mL (≈ 33.7 µM) | 12.5 µg/mL (≈ 33.7 µM) | 12.5 µg/mL (≈ 33.7 µM) | Cc1cc(C)cc(-c2nnc(-c3ccccc3COc3ccccc3C)o2)c1 | 11 mm | 11 mm | 11 mm | 16 mm | 11 mm | 11 mm | 11 mm | 11 mm
12.5 µg/mL (≈ 33.7 µM) | 12.5 µg/mL (≈ 33.7 µM) | 12.5 µg/mL (≈ 33.7 µM) | 6.25 µg/mL (≈ 16.9 µM) | 12.5 µg/mL (≈ 33.7 µM) | 12.5 µg/mL (≈ 33.7 µM) | 12.5 µg/mL (≈ 33.7 µM) | 12.5 µg/mL (≈ 33.7 µM) | Cc1cccc(OCc2ccccc2-c2nnc(-c3cc(C)cc(C)c3)o2)c1 | 11 mm | 11 mm | 11 mm | 16 mm | 11 mm | 11 mm | 11 mm | 11 mm
12.5 µg/mL (≈ 33.7 µM) | 12.5 µg/mL (≈ 33.7 µM) | 12.5 µg/mL (≈ 33.7 µM) | 12.5 µg/mL (≈ 33.7 µM) | 12.5 µg/mL (≈ 33.7 µM) | 12.5 µg/mL (≈ 33.7 µM) | 12.5 µg/mL (≈ 33.7 µM) | 12.5 µg/mL (≈ 33.7 µM) | Cc1ccc(OCc2ccccc2-c2nnc(-c3cc(C)cc(C)c3)o2)cc1 | 11 mm | 11 mm | 11 mm | 11 mm | 11 mm | 11 mm | 11 mm | 11 mm
12.5 µg/mL (≈ 32 µM) | 12.5 µg/mL (≈ 32 µM) | 12.5 µg/mL (≈ 32 µM) | 12.5 µg/mL (≈ 32 µM) | 12.5 µg/mL (≈ 32 µM) | 12.5 µg/mL (≈ 32 µM) | 12.5 µg/mL (≈ 32 µM) | 12.5 µg/mL (≈ 32 µM) | Cc1cc(C)cc(-c2nnc(-c3ccccc3COc3ccc(Cl)cc3)o2)c1 | 11 mm | 11 mm | 11 mm | 11 mm | 11 mm | 11 mm | 11 mm | 11 mm
